pIC50: −log10 of the molar value.
How the values were obtained:
[1] = target: Xanthine dehydrogenase/oxidase (Bos taurus, UniProt P80457); test: Inhibition of bovine xanthine oxidase assessed as conversion of xanthine to uric acid by spectroscopic analysis; conditions: for pIC50: read-out: IC50
Outline: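 XO suspended in 20 mM phosphate pH 7.5, added to xanthine (final 46 μM; final enzyme 39 μg/mL); uric acid formation followed at 295 nm for 5 min. Eleven inhibitor concentrations bracketing the IC50; rates by linear regression of absorbance vs time, fitted to a three-parameter logistic to give IC50.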

[2] = Antioxidant activity assessed as DPPH radical scavenging activity by measuring remaining DPPH level at 20 uM after 30 mins by plate reader analysis; type: physicochemical; conditions: 0.5 h
Outline: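 DPPH (0.2 mM in ethanol, 50 μL freshly prepared) mixed with 150 μL test compound in ethanol, 5–50 μM range; 30 min at room temperature in dark; loss of absorbance at 517 nm read. Scavenging activity = (1 − A_test/A_control) × 100%, control lacking scavenger; reported activity taken at 20 µM compound.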

[3] = Cytoprotective activity against amyloid beta-induced oxidative stress in mouse Neuro2a cells assessed as cell viability at 250 uM after 6 hrs by MTT assay; type: functional; conditions: N2a, read-out: Activity
Outline: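 Murine Neuro-2A cells in DMEM with 10% FBS and penicillin-streptomycin, 37°C, 5% CO2; trypsinized ≤1 min, seeded 2,000–4,000 cells/mL, 6 h. Then added 10 μL of 250 μM compound (stock), 15 μL of 833 μM Aβ 25–35 (stock), and MTT (5 mg/mL); 6 h, then SDS/DMF extraction buffer 6 h at 37°C in dark; A570 as percent of unstressed control.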

Sequence of Xanthine dehydrogenase/oxidase (P80457 whole entry): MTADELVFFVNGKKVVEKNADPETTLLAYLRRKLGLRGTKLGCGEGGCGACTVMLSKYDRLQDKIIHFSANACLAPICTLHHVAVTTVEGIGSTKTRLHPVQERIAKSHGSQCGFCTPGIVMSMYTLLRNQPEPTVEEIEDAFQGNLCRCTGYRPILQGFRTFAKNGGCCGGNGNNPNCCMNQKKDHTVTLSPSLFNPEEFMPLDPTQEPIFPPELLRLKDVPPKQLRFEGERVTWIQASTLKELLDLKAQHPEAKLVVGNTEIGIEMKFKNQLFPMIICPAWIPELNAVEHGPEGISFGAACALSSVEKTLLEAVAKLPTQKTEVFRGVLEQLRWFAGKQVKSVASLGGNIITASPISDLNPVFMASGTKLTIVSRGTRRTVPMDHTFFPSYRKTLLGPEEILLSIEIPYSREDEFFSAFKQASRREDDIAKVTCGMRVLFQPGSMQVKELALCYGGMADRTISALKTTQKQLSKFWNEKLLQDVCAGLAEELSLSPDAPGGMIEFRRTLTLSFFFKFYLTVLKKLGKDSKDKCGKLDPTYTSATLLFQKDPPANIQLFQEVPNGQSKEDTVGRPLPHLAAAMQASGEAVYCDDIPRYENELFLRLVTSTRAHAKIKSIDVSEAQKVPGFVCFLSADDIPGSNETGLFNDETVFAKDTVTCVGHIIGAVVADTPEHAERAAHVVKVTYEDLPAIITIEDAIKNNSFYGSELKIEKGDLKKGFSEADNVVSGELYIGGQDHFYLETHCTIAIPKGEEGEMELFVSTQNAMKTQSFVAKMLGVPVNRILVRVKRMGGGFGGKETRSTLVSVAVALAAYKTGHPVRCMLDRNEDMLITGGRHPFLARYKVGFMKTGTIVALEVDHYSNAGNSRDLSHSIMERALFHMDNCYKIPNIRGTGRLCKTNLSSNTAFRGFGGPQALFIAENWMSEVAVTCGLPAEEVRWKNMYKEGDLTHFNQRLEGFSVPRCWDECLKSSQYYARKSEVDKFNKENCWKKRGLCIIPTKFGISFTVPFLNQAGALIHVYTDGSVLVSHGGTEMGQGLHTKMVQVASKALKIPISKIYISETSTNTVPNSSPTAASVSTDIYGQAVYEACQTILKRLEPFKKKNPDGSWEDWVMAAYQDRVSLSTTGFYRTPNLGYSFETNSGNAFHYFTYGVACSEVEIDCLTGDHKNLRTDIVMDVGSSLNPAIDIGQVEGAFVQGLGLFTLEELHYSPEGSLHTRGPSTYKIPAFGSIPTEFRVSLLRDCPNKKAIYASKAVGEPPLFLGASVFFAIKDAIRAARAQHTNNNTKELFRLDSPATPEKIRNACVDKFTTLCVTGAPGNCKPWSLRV

SMILES | pIC50 [1] | Activity [2] [%] | IC50 [1] | viability at 250 µM [3] [%]
O=C(/C=C/c1ccc(O)c(O)c1)c1cc(O)ccc1O | 4.77 | 91 |  | 46
O=C(/C=C/c1ccc(O)c(O)c1)c1cccc(O)c1 | 5.28 | 82 |  | 35
O=C(/C=C/c1ccccc1O)c1ccccc1 |  | -0.6 | Not Active | 3
O=C(/C=C/c1ccc(O)c(O)c1)c1ccc(O)c(O)c1O | 5.92 | 92 |  | 118
O=C(/C=C/c1ccc(O)c(O)c1)c1ccc(O)c(O)c1 | 5.52 | 77 |  | 40
O=C(/C=C/c1ccccc1)c1cccc(O)c1 |  | 0.2 | Not Active | 5.9
O=C(/C=C/c1cccc(O)c1O)c1ccc(O)c(O)c1 | 4.03 | 70 |  | 46
O=C(/C=C/c1cc(O)ccc1O)c1ccc(O)c(O)c1 | 5.07 | 86 |  | 70
O=C(/C=C/c1ccc(O)c(O)c1O)c1ccc(O)c(O)c1O | 5.26 | 82 |  | 91
O=C(/C=C/c1ccc(O)c(O)c1O)c1ccc(O)c(O)c1 | 4.74 | 57 |  | 51
O=C(/C=C/c1ccccc1)c1ccc(O)cc1O [2',4'-DIHYDROXYCHALCONE] |  | -3 | Not Active | 3.9
O=C(/C=C/c1ccccc1)c1ccccc1O [2'-HYDROXYCHALCONE] |  | 6.7 | Not Active | 1.7

More lines, main results first:

pIC50 [1] | Activity [2] [%] | IC50 [1] | SMILES | viability at 250 µM [3] [%]
4.57 | 0.5 |  | O=C(/C=C/c1cccc(O)c1)c1ccc(O)cc1O | 6.9
4.28 | 90 |  | O=C(/C=C/c1ccc(O)c(O)c1)c1ccccc1 | 4.3
5.19 | 84 |  | O=C(/C=C/c1ccc(O)c(O)c1)c1cc(O)cc(O)c1 | 26
5.37 | 42 |  | O=C(/C=C/c1ccc(O)c(O)c1)c1ccc(O)cc1 | 28
4.46 | 90 |  | O=C(/C=C/c1ccc(O)c(O)c1)c1c(O)cccc1O | 28
 | -1.4 | Not Active | O=C(/C=C/c1ccccc1)c1ccc(O)cc1 [4'-HYDROXYCHALCONE] | 1.4
3.54 | -9.1 |  | O=C(/C=C/c1ccc(O)cc1)c1ccccc1 [4-HYDROXYCHALCONE] | 0
5.89 | 90 |  | O=C(/C=C/c1ccc(O)c(O)c1)c1ccc(O)cc1O [BUTEIN] | 71
